Compound activity as filed in PubChem BioAssay.
Pf Dd2 inh: P. falciparum Dd2 growth inhibition; SYBR Green, 72 h; active compounds read low; activity change, % at 10 µM; actives 2.3% (n = 94,000); AID 1159554; in the data active means activity change below about -80%
T cruzi growth: inhibitors of T. cruzi proliferation | T. cruzi beta-gal in NIH3T3, GalScreen luminescence, 90 h | actives 5.9% (n = 77,000) | inhibition, % at 8.34 µM | AID 624255;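 active means mean inhibition above about 93%, with at least 55% of replicates each passing it, limit read from the data, passing the limit was not always enough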
IDH1 mut inh: inhibitors of human IDH1 R132H; actives 0.18% (n = 70,000); IDH1 R132H reductase, diaphorase/resazurin fluorescence, 60 min; inhibition, % at 10 µM; AID 624101; O75874; in the data active means inhibition above about 34%
GASC1 inh: inhibitors of human demethylase GASC-1 KDM4C; AID 720574; GST-KDM4C 2-372, H3K9me3 peptide, LANCE TR-FRET; Q9H3R0; actives 0.15% (n = 96,000); inhibition, % at 12.5 µM;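 active means mean replicate inhibition above about 25%, with at least 55% of replicates also reaching it, limit read from the data, passing the limit was not always enough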
Target sequence (Q9H3R0 2-372 limits assumed): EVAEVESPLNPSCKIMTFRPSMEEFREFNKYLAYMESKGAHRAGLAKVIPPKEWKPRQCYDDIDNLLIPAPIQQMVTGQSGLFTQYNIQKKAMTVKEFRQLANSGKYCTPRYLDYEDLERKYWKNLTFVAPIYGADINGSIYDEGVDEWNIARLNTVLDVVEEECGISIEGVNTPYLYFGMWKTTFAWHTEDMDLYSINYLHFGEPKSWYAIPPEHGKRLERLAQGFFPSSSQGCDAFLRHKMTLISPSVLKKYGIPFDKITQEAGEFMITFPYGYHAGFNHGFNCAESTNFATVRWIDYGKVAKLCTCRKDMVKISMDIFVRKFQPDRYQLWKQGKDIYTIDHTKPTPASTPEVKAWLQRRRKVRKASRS
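Assay system: GST-GASC-1 enzyme fragment 2-372 | Amount: 10 nM enzyme | Medium: HEPES buffer, pH 7.5, plus ascorbate | Reagent: H3K9me3 peptide substrate, Fe(II), 2-oxoglutarate | Doses: Single-point compound screen | Incubation: 30 min demethylation and 1 h detection at room temperature | Measured by: LANCE TR-FRET, excitation 340 nm, emissions 618 and 671 nm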
Of the large screens only hits and unclear results are named; the others gave an inactive call. Compounds with a hit are over-represented: about 5.9% of the library has one in this group of screens.

C[C@H](CO)N1C[C@H](C)[C@H](CN(C)Cc2ccc(C(F)(F)F)cc2)OCCCC[C@H](C)Oc2ccc(NS(=O)(=O)c3cccs3)cc2C1=O	none (no result: T cruzi growth, IDH1 mut inh)
CC(C)CC#Cc1ccc2c(c1)O[C@H](CN(C)C(=O)Nc1ccccc1F)[C@H](C)CN([C@@H](C)CO)S2(=O)=O	none
O=C1c2cccc3cccc(c23)C(=O)N1CCCSc1nnc(-c2ccncc2)n1-c1ccccc1	none (no result: Pf Dd2 inh, T cruzi growth, GASC1 inh)
COc1ccc(CN(C)C[C@H]2OCCCC[C@H](C)Oc3ccc(NS(=O)(=O)c4ccc(Cl)cc4)cc3C(=O)N([C@H](C)CO)C[C@H]2C)cc1	Pf Dd2 inh inconclusive
C[C@@H]1CN([C@H](C)CO)C(=O)c2cc(NC(=O)CCC(F)(F)F)ccc2O[C@@H](C)CCCCO[C@H]1CN(C)C(=O)Nc1cccc2ccccc12	none
C[C@H](CO)N1C[C@H](C)[C@H](CN(C)C(=O)Nc2ccc(F)cc2)OCCCC[C@H](C)Oc2ccc(NS(=O)(=O)c3cccs3)cc2C1=O	none
C[C@@H]1CN([C@@H](C)CO)C(=O)c2cccc(NC(=O)Nc3ccc(C(F)(F)F)cc3)c2O[C@H]1CN(C)Cc1ccc(C(=O)Nc2ccccc2N)cc1	Pf Dd2 inh -85 (no result: T cruzi growth, IDH1 mut inh)
C[C@@H]1CCCCO[C@H](CN(C)S(=O)(=O)c2cccs2)[C@@H](C)CN([C@@H](C)CO)C(=O)c2cc(NC(=O)Nc3ccc(C(F)(F)F)cc3)ccc2O1	Pf Dd2 inh -87 (no result: IDH1 mut inh)
O=C(CCCn1cc([N+](=O)[O-])cn1)Nc1cc(F)ccc1F	none (no result: Pf Dd2 inh, T cruzi growth, GASC1 inh)
Cc1cc(C(=O)NN2C3CSC2CS3)no1	none (no result: Pf Dd2 inh, T cruzi growth, GASC1 inh)
C[C@H]1CN([C@@H](C)CO)C(=O)c2cc(C#Cc3ccncc3)cnc2O[C@@H]1CN(C)Cc1ccncc1	IDH1 mut inh 37
CO[C@@H]1CN(C)C(=O)c2ccc(NC(=O)Nc3cccc(Cl)c3)cc2OC[C@H](C)NC[C@@H]1C	none
C[C@H](CO)N1C[C@H](C)[C@H](CN(C)Cc2ccc(C(=O)Nc3ccccc3N)cc2)Oc2c(NC(=O)Nc3ccc(F)cc3)cccc2C1=O	none (no result: T cruzi growth)
CO[C@H]1CN(C)C(=O)c2ccc(NS(=O)(=O)c3ccc(Cl)cc3)cc2OC[C@@H](C)NC[C@H]1C	IDH1 mut inh 93, GASC1 inh 80
C[C@@H]1CN([C@@H](C)CO)C(=O)Cc2cc(NC(=O)CCCCCC(=O)Nc3ccccc3N)ccc2O[C@@H]1CN(C)S(=O)(=O)c1ccc(Cl)cc1	none
C[C@@H]1CCCCO[C@H](CN(C)C(=O)NC2CCCCC2)[C@H](C)CN([C@H](C)CO)C(=O)c2cc(NS(=O)(=O)c3cccs3)ccc2O1	Pf Dd2 inh -82 (no result: IDH1 mut inh)
CC1(C)NC(=O)N(CC(=O)Nc2ccc(Br)cc2)C1=O	none (no result: Pf Dd2 inh, T cruzi growth, GASC1 inh)
COc1ccc(-c2ccc3c(c2)[C@@H]2[C@@H](CCN2S(=O)(=O)C2=NC(C)C=N2)[C@H](CO)N3C)cc1 (stereo not given in full)	none (no result: IDH1 mut inh)
COc1ccc2c3c([nH]c2c1)[C@@H](CO)N(Cc1ccccc1F)CC31CCN(C(=O)C2CCOCC2)CC1	Pf Dd2 inh -91 (no result: T cruzi growth, IDH1 mut inh)
C[C@@H]1CCCCO[C@H](CN(C)Cc2ccncc2)[C@H](C)CN([C@@H](C)CO)C(=O)c2cc(NC(=O)CCC(F)(F)F)ccc2O1	IDH1 mut inh 75, GASC1 inh 34
CO[C@@H]1CN(C)C(=O)c2ccc(NC(=O)Nc3cccc(Cl)c3)cc2OC[C@@H](C)NC[C@H]1C	Pf Dd2 inh -84
CCCNC(=O)N1CC2(CN(C(=O)C3CCC3)C2)c2c([nH]c3cc(OC)ccc23)[C@@H]1CO	Pf Dd2 inh -84 (no result: T cruzi growth, IDH1 mut inh)
O=C(C1CC1)N1CC(=O)N2[C@H](CO)[C@@H](c3ccc(C#CCc4ccccc4)cc3)[C@@H]2C1	Pf Dd2 inh -87.5 (no result: T cruzi growth, IDH1 mut inh)
CCC(=O)N(C)C[C@H]1Oc2cc(C#CCC3CCCC3)ccc2S(=O)(=O)N([C@H](C)CO)C[C@@H]1C	none
CCOC(=O)c1c(NC(=S)N(C)Cc2c(C)nn(C)c2C)sc2c1CCCCCC2	none (no result: Pf Dd2 inh, T cruzi growth, GASC1 inh)
CCC(=O)N1CC(=O)N2[C@@H](CO)[C@H](c3ccc(C#CCc4ccccc4)cc3)[C@@H]2C1	Pf Dd2 inh -84.5 (no result: T cruzi growth, IDH1 mut inh)
CCCC#Cc1ccc2c(c1)O[C@H](CN(C)C(=O)Nc1ccc(OC)cc1)[C@H](C)CN([C@H](C)CO)S2(=O)=O	Pf Dd2 inh -87
O=C(CSc1ncnc2scc(-c3ccc(Cl)cc3)c12)Nc1ccc2c(c1)OCCO2	none (no result: Pf Dd2 inh, T cruzi growth, GASC1 inh)
C[C@@H]1CN([C@@H](C)CO)C(=O)c2cc(NC(=O)CCC(F)(F)F)ccc2O[C@@H](C)CCCCO[C@@H]1CN(C)C(=O)Nc1cccc2ccccc12	Pf Dd2 inh -89
C[C@H](CO)N1C[C@H](C)[C@@H](CN(C)Cc2ccc3c(c2)OCO3)Oc2c(NC(=O)CCCCCC(=O)Nc3ccccc3N)cccc2C1=O	Pf Dd2 inh -85 (no result: T cruzi growth)
COc1ccc(NC(=O)Nc2ccc3c(c2)C(=O)N([C@H](C)CO)C[C@@H](C)[C@H](CN(C)S(=O)(=O)c2ccccc2)OCCCC[C@@H](C)O3)cc1	Pf Dd2 inh -83
Cc1ccc(S(=O)(=O)N(C)C[C@@H]2OCCCC[C@@H](C)Oc3ccc(NC(=O)NC4CCCCC4)cc3C(=O)N([C@@H](C)CO)C[C@@H]2C)cc1	Pf Dd2 inh -86 (no result: IDH1 mut inh)
CCCC#Cc1ccc2c(c1)O[C@H](CN(C)C(=O)CC1CC1)[C@H](C)CN([C@H](C)CO)S2(=O)=O	none
Cc1cc2nc(-c3cccc(NC(=O)COc4ccc(Br)cc4)c3C)oc2cc1C	none (no result: Pf Dd2 inh, T cruzi growth, GASC1 inh)
CC(C)C#Cc1ccc([C@@H]2[C@@H](CO)N3C(=O)CN(C(=O)C4CCCCC4)C[C@@H]23)cc1	Pf Dd2 inh -85.1 (no result: T cruzi growth, IDH1 mut inh)
COc1ccc2c3c(n(C)c2c1)[C@@H](CO)N(C(=O)C1CCC1)CC31CCN(Cc2cccc(F)c2)CC1	none (no result: T cruzi growth, IDH1 mut inh)
C[C@@H]1CCCCO[C@H](CN(C)C(=O)CCC(F)(F)F)[C@@H](C)CN([C@H](C)CO)C(=O)c2cc(NC(=O)Nc3ccc4c(c3)OCO4)ccc2O1	Pf Dd2 inh -82.6
C[C@H](CO)N1C[C@H](C)[C@@H](CN(C)C(=O)Nc2ccc(C(F)(F)F)cc2)OCCCC[C@H](C)Oc2ccc(NC(=O)Nc3ccc4c(c3)OCO4)cc2C1=O	T cruzi growth 118.6 (no result: IDH1 mut inh)
C[C@H]1CCCCO[C@@H](CN(C)CC2CCCCC2)[C@@H](C)CN([C@@H](C)CO)C(=O)c2cc(NC(=O)CCCN(C)C)ccc2O1	Pf Dd2 inh -89 (no result: IDH1 mut inh)
COc1ccccc1C(=O)Nc1ccc2c(c1)OC[C@H](C)NC[C@@H](C)[C@@H](OC)CN(C)C2=O	IDH1 mut inh inconclusive, GASC1 inh 68
COc1ccccc1C#Cc1cnc2c(c1)C(=O)N([C@@H](C)CO)C[C@@H](C)[C@@H](CN(C)C)O2	none
CCS(=O)(=O)N1[C@H](C#N)[C@@H](c2ccc(-c3cccc(F)c3)cc2)[C@@H]1CO	none (no result: IDH1 mut inh)
C[C@@H]1CCCCO[C@H](CN(C)Cc2ccc(C(F)(F)F)cc2)[C@@H](C)CN([C@@H](C)CO)C(=O)c2cc(NC(=O)c3ccccc3)ccc2O1	Pf Dd2 inh -86
Cc1ccc(C)c(-n2nnnc2SCC(=O)Nc2ccc(F)cc2)c1	none (no result: Pf Dd2 inh, T cruzi growth, GASC1 inh)
C=CCn1c2ccccc2c2nnc(SCc3ccc([N+](=O)[O-])cc3)nc21	none (no result: Pf Dd2 inh, T cruzi growth, GASC1 inh)
COCC#Cc1ccc([C@H]2[C@H](CO)N3C(=O)CN(C(=O)CN4CCOCC4)C[C@@H]23)cc1	Pf Dd2 inh -85.3 (no result: T cruzi growth, IDH1 mut inh)
COc1ccc(S(=O)(=O)N(C)C[C@@H]2Oc3ccc(NC(=O)CCCCCC(=O)Nc4ccccc4N)cc3CC(=O)N([C@@H](C)CO)C[C@@H]2C)cc1	Pf Dd2 inh -92
